Active and inactive are the calls of the source. The rule behind the calls is not given here.
Columns and labels:
[1] = Relative potency compared to that of streptozotocin in albino rats.; type: functional
[2] = tested on: Rattus norvegicus; test: Diabetogenic activity in Lewis strain of albino rats after iv administration; type: functional
Method in brief: (§1)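 Male Lewis rats (200-230 g), 24 per dose level, fasted 12 h, then dosed by tail-vein iv injection, or ip as a saline suspension when poorly soluble. A rat counted as diabetic if glucosuria (>1%) appeared within 24 h and persisted 5 days. Blood sugar and islet histology were also observed. The dose making 50% of animals diabetic (ED50, mmol/kg) was estimated graphically.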

[3] = Relative potency compared to that of Alloxan in albino rats.; type: functional
[4] = Relative potency compared to that of Alloxan in albino rats; Inactive nondiabetogenic at the dose 2 g/kg ip; inactive; type: functional
[5] = tested on: Rattus norvegicus; test: Diabetogenic activity in Lewis strain of albino rats after iv administration; Inactive nondiabetogenic at the dose 2 g/kg ip; inactive; type: functional, organism-based; method in brief: as §1
[6] = Relative potency compared to that of streptozotocin in albino rats; Inactive nondiabetogenic at the dose 2 g/kg ip; inactive; type: functional
[7] = tested on: Rattus norvegicus; test: Diabetogenic activity in Lewis strain of albino rats after ip administration; type: functional; method in brief: as §1
[8] = Rattus norvegicus, iv, read-out: ED50

Row | SMILES | Relative potency [1] | ED50 [2, 8] | Relative potency [3] | Relative potency [4] | ED50 [5] | Relative potency [6] | ED50 [2] | ED50 [7]
1 | Br.N=C1C(=O)NC(=O)NC1=O | 0.9 | 160 µmol/kg | 1.9 | – | – | – | – | –
2 | NC(=O)NC1(O)C(=O)NC(=O)NC1=O | 1 | 150 µmol/kg | 2.1 | – | – | – | – | –
3 | NC(=O)NC1(N)C(=O)NC(=O)NC1=O | – | – | – | inactive | inactive | inactive | – | –
4 | Br.NC1(O)C(=O)NC(=O)NC1=O | 1 | 150 µmol/kg | 2.1 | – | – | – | – | –
5 | Cl.N=C1C(=O)NC(=O)NC1=O | 1.1 | – | 2.2 | – | – | – | 140 µmol/kg | –
6 | Cl.NC1(O)C(=O)NC(=O)NC1=O | 1.1 | – | 2.2 | – | – | – | 140 µmol/kg | –
7 | O=C1NC(=O)C2(O)NC(=O)NC2(O)N1 (configuration not stated) | – | – | 1.1 | – | – | – | – | 1060 µmol/kg
8 | O=C1NC(=O)C(O)(O)C(=O)N1 | 0.5 | 310 µmol/kg | 1 | – | – | – | – | 1120 µmol/kg
9 | CN(N=O)C(=O)N[C@@H](C=O)[C@@H](O)[C@H](O)[C@H](O)CO [STREPTOZOCIN] | 1 | 150 µmol/kg | 2.1 | – | – | – | – | –
